Measurements reported in ChEMBL document CHEMBL1124461, “Aromatic dienoyl tetramic acids. Novel antibacterial agents with activity against anaerobes and staphylococci” (J Med Chem, 1989).
In brackets after ≈: the same amount, converted by molar mass.

Assays:
Bacteroides fragilis [1] = assay: Minimum inhibitory concentration against Bacteroides fragilis ATCC 25285; format: functional
Method in brief: (§1)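 Anaerobic MICs by 2-fold dilution in Wilkens-Chalgren broth, reported in micrograms/milliliter.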

[2] = tested on: Bacteroides thetaiotaomicron; assay: Minimum inhibitory concentration against Bacteroides thetaiotaomicron ATCC 29741; format: functional; method in brief: as §1
Clostridioides difficile [3] = assay: Minimum inhibitory concentration against Clostridium difficile ATCC 9689; format: functional; method in brief: as §1
Clostridium perfringens [4] = assay: Minimum inhibitory concentration against Clostridium perfringens ATCC 13124; format: functional
Method in brief: (§2)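 Anaerobic MIC by 2-fold dilution in Wilkens-Chalgren broth; values in µg/mL.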

Clostridium perfringens [5] = assay: Minimum inhibitory concentration against Clostridium perfringens ATCC 13124; 0.05-0.1; format: functional; method in brief: as §2
Clostridioides difficile [6] = assay: Minimum inhibitory concentration against Clostridium difficile ATCC 9689; 1.6-3.1; format: functional; method in brief: as §1
[7] = tested on: Bacteroides thetaiotaomicron; assay: Minimum inhibitory concentration against Bacteroides thetaiotaomicron ATCC 29741; 0.2-0.8; format: functional; method in brief: as §1
Bacteroides fragilis [8] = assay: Minimum inhibitory concentration against Bacteroides fragilis ATCC 25285; 0.1-0.8; format: functional; method in brief: as §1
[9] = molecular target: DNA-directed RNA polymerase subunit beta (Escherichia coli K-12) (UniProt P0A8V2); assay: Percent inhibition at a concentration of 100 ug/mL of RNA polymerase isolated from Escherichia coli K12 (Sigma)
Sequence of DNA-directed RNA polymerase subunit beta (Escherichia coli K-12) (P0A8V2 whole entry, looked up): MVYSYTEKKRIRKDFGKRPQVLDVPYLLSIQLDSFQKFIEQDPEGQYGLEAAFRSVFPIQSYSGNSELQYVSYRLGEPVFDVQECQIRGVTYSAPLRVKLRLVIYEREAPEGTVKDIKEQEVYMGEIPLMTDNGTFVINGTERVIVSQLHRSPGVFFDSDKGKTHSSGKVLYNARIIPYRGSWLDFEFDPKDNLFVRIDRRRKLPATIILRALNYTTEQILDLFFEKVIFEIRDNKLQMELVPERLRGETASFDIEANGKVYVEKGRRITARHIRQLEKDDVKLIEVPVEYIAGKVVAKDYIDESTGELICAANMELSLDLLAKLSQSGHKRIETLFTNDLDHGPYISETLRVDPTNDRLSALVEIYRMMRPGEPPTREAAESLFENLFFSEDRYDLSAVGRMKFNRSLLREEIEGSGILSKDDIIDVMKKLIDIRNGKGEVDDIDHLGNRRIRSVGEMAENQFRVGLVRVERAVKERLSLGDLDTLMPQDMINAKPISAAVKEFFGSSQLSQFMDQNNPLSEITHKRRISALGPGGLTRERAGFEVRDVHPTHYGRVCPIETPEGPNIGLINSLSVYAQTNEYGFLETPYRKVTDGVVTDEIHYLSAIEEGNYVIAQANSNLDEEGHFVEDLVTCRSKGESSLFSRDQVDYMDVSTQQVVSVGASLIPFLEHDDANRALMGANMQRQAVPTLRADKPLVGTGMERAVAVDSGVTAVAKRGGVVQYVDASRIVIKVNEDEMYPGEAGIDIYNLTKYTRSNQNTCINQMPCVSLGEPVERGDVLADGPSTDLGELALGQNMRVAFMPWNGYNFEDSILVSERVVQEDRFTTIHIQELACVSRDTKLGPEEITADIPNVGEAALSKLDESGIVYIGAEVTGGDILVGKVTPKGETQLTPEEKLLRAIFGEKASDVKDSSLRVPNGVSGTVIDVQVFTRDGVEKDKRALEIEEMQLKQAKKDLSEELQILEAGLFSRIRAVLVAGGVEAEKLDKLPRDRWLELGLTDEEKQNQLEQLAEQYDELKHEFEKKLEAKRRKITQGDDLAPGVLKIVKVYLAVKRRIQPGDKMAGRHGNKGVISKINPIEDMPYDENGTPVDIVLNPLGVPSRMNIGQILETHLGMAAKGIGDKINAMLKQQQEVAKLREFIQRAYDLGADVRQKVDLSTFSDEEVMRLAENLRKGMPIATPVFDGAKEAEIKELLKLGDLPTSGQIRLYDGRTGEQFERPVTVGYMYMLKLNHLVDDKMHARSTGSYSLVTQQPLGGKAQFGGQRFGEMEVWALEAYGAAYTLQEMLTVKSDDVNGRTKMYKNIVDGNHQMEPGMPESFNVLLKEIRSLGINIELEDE

Staphylococcus aureus [10] = assay: Compound is evaluated for cross resistance with DNA gyrase subunit A or B against Staphylococcus aureus 45; format: functional
Method in brief: (§3)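 Aerobic MIC by 2-fold dilution on brain–heart infusion agar; values in µg/mL.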

Staphylococcus aureus [11] = assay: Compound is evaluated for cross resistance with DNA gyrase subunit A or B against Staphylococcus aureus 45CR-1 (coumermycin resistant); format: functional; method in brief: as §3
Staphylococcus aureus [12] = assay: Compound is evaluated for cross resistance with DNA gyrase subunit A or B against Staphylococcus aureus 337-113 (norfloxacin-resistant); format: functional; method in brief: as §3
Staphylococcus aureus [13] = assay: Compound is evaluated for cross resistance with DNA gyrase subunit A or B against Staphylococcus aureus 730A; format: functional; method in brief: as §3
Micrococcus luteus = assay: Minimum inhibitory concentration (MIC) against the cell line Micrococcus luteus ATCC 4698; format: functional
Method in brief: (§4)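 Aerobic MICs by 2-fold dilution on brain–heart infusion agar, reported in micrograms/milliliter.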

Streptococcus pyogenes = assay: Minimum inhibitory concentration (MIC) against the cell line Streptococcus pyogenes EES61; format: functional; method in brief: as §4
Staphylococcus aureus [14] = assay: Minimum inhibitory concentration (MIC) against the cell line Staphylococcus aureus CMX 686B; format: functional; method in brief: as §4
Escherichia coli [15] = assay: Minimum inhibitory concentration (MIC) against the cell line Escherichia coli H560; format: functional; method in brief: as §4
[16] = tested on: Staphylococcus epidermidis; assay: Minimum inhibitory concentration (MIC) against the strain Staphylococcus epidermidis 3519
Staphylococcus aureus [17] = assay: Minimum inhibitory concentration (MIC) against the cell line Staphylococcus aureus 45; format: functional; method in brief: as §4
Staphylococcus aureus [18] = assay: Minimum inhibitory concentration (MIC) against the cell line Staphylococcus aureus ATCC 6538P; format: functional; method in brief: as §4
Staphylococcus aureus [19] = assay: Minimum inhibitory concentration (MIC) against the cell line Staphylococcus aureus A5177; format: functional; method in brief: as §4
Streptococcus equinus = assay: Minimum inhibitory concentration (MIC) against the cell line Streptococcus bovis A5169; format: functional; method in brief: as §4
Escherichia coli [20] = assay: Minimum inhibitory concentration (MIC) against the cell line Escherichia coli juhl; format: functional; method in brief: as §4
Pseudomonas aeruginosa = assay: Minimum inhibitory concentration (MIC) against the cell line Pseudomonas aeruginosa A5007; format: functional; method in brief: as §4

Compound | MIC (Bacteroides fragilis [1]) [µg/mL] | MIC [2] [µg/mL] | MIC (Clostridioides difficile [3]) [µg/mL] | MIC (Clostridium perfringens [4]) [µg/mL] | also measured
CC(/C=C/C(=O)C1=C(O)C(C)N(C)C1=O)=C\c1ccc2ccccc2c1 (configuration not stated) | 62 (≈ 178 µM) | 62 (≈ 178 µM) | 62 (≈ 178 µM) | 31 (≈ 89.2 µM) | 
CC(/C=C/C(=O)C1=C(O)CN(C)C1=O)=C\C1CCCCO1 (configuration not stated) | 125 (≈ 429 µM) | 125 (≈ 429 µM) | 125 (≈ 429 µM) | 125 (≈ 429 µM) | 
O=C(/C=C/C=C/c1ccccc1)C1=C(O)CNC1=O | 50 (≈ 196 µM) | 50 (≈ 196 µM) | 25 (≈ 97.9 µM) | 25 (≈ 97.9 µM) | 
CC(/C=C/C(=O)C1=C(O)CN(C)C1=O)=C\C1CCc2ccccc2C1 (configuration not stated) | 125 (≈ 370 µM) | 62 (≈ 184 µM) | 125 (≈ 370 µM) | 125 (≈ 370 µM) | 
CC(/C=C/C(=O)C1=C(O)CN(C)C1=O)=C\CC1CCCCC1 | 8 (≈ 26.4 µM) | 31 (≈ 102 µM) | 2 (≈ 6.59 µM) | 2 (≈ 6.59 µM) | 
CCCCCCCCCCC/C=C(C)/C=C/C(O)=C1\C(=O)CN(C)C1=O | 125 (≈ 346 µM) | 125 (≈ 346 µM) | 4 (≈ 11.1 µM) | 31 (≈ 85.7 µM) | 
CN1CC(=O)\C(=C(O)/C=C/C=C/c2ccc(N(C)C)cc2)C1=O | 125 (≈ 400 µM) | 62 (≈ 198 µM) | 31 (≈ 99.2 µM) | 31 (≈ 99.2 µM) | 
CC(/C=C/C(O)=C1\C(=O)CN(C)C1=O)=C\C(C)C | 31 (≈ 124 µM) | 62 (≈ 249 µM) | 31 (≈ 124 µM) | 31 (≈ 124 µM) | 
CC(/C=C/C(O)=C1\C(=O)CNC1=O)=C\[C@@H](C)C1OC2(C)OC(C(=O)[C@@H]3O[C@@]32C)C1C (some centres not stated) |  |  |  |  | MIC (Clostridium perfringens [5]): ≤ 0.05 µg/mL; MIC (Clostridioides difficile [6]): 1.6 µg/mL (≈ 3.83 µM); MIC [7]: 0.2 µg/mL (≈ 0.479 µM); MIC (Bacteroides fragilis [8]): 0.1 µg/mL (≈ 0.24 µM); inhibition [9]: 50%
CO[C@H]1/C=C/O[C@@]2(C)Oc3c(C)c(O)c4c(O)c(c(/C=N/N5CCN(C)CC5)c(O)c4c3C2=O)NC(=O)/C(C)=C\C=C\[C@H](C)[C@H](O)[C@@H](C)[C@@H](O)[C@@H](C)[C@H](OC(C)=O)[C@@H]1C |  |  |  |  | inhibition [9]: 57%
CC(/C=C/C(=O)C1=C(O)CN(C)C1=O)=C\c1ccccn1 | 62 (≈ 218 µM) | 125 (≈ 440 µM) | 8 (≈ 28.1 µM) | 31 (≈ 109 µM) | 
CO[C@@H]1[C@@H](OC(=O)c2ccc(C)[nH]2)[C@@H](O)[C@@H](Oc2ccc3c(O)c(NC(=O)c4c[nH]c(C(=O)Nc5c(O)c6ccc(O[C@H]7OC(C)(C)[C@H](OC)[C@@H](OC(=O)c8ccc(C)[nH]8)[C@H]7O)c(C)c6oc5=O)c4C)c(=O)oc3c2C)OC1(C)C [COUMERMYCIN] |  |  |  |  | MIC (Staphylococcus aureus [10]): 0.008 µg/mL (≈ 0.00721 µM); MIC (Staphylococcus aureus [11]): 4 µg/mL (≈ 3.6 µM); MIC (Staphylococcus aureus [12]): 0.008 µg/mL (≈ 0.00721 µM); MIC (Staphylococcus aureus [13]): 0.008 µg/mL (≈ 0.00721 µM)
CC(/C=C/C(=O)C1=C(O)CN(C)C1=O)=C\c1ccccc1 | 4 (≈ 14.1 µM) | 8 (≈ 28.2 µM) | 4 (≈ 14.1 µM) | 8 (≈ 28.2 µM) | 
CC(/C=C/C(=O)C1=C(O)CN(C)C1=O)=C\c1ccc(-c2ccccc2)cc1 | 8 (≈ 22.3 µM) | 125 (≈ 348 µM) | ≤ 0.5 | 31 (≈ 86.2 µM) | 
CC(/C=C/C(=O)C1=C(O)CN(C)C1=O)=C\C1CCCCC1 | 8 (≈ 27.6 µM) | 8 (≈ 27.6 µM) | 4 (≈ 13.8 µM) | 4 (≈ 13.8 µM) | 
CCCCCC(/C=C/C(O)=C1\C(=O)CN(C)C1=O)=C\c1ccccc1 | 62 (≈ 183 µM) | 125 (≈ 368 µM) | 31 (≈ 91.3 µM) | 16 (≈ 47.1 µM) | inhibition [9]: 5.6%
CC(/C=C/C(=O)C1=C(O)CN(C)C1=O)=C\c1ccnc2ccccc12 | 16 (≈ 47.9 µM) | 31 (≈ 92.7 µM) | 8 (≈ 23.9 µM) | 8 (≈ 23.9 µM) | 
CC(/C=C/C(=O)C1=C(O)CN(C)C1=O)=C\c1cccc2ccccc12 | < 0.5 | 2 (≈ 6 µM) | < 0.5 | < 0.5 | MIC (Micrococcus luteus): 6.2 µg/mL (≈ 18.6 µM); MIC (Streptococcus pyogenes): 12.5 µg/mL (≈ 37.5 µM); MIC (Staphylococcus aureus [14]): 3.1 µg/mL (≈ 9.3 µM); MIC (Escherichia coli [15]): > 100 µg/mL; MIC [16]: 3.1 µg/mL (≈ 9.3 µM); MIC (Staphylococcus aureus [17]): 3.1 µg/mL (≈ 9.3 µM); MIC (Staphylococcus aureus [18]): 3.1 µg/mL (≈ 9.3 µM); MIC (Staphylococcus aureus [19]): 3.1 µg/mL (≈ 9.3 µM); MIC (Streptococcus equinus): 50 µg/mL (≈ 150 µM); MIC (Escherichia coli [20]): > 100 µg/mL; MIC (Pseudomonas aeruginosa): > 100 µg/mL
CC(/C=C/C(O)=C1\C(=O)CNC1=O)=C\c1ccccc1 | 4 (≈ 14.9 µM) | 4 (≈ 14.9 µM) | 4 (≈ 14.9 µM) | 8 (≈ 29.7 µM) | inhibition [9]: 4.5%
